Test results taken from ChEMBL document CHEMBL1134139, “Synthesis and biological activity of novel macrocyclic antifungals. modification of the tyrosine moiety of the lipopeptidolactone FR901469” (2001).
Values after ≈ are worked out from the molar mass of the structure shown.

Legend:
Candida albicans [1] = assay: In vitro antifungal activity against Candida albicans FP633 by broth microdilution method; type: functional
Summary of the method: (§1)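 Broth microdilution run to NCCLS M27-A guidelines. MIC read per that standard.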

Candida albicans [2] = assay: In vitro antifungal activity against Candida albicans 13004 by broth microdilution method; type: functional; summary of the method: as §1
Aspergillus fumigatus [3] = assay: In vitro antifungal activity against Aspergillus fumigatus 8004 by broth microdilution method; type: functional; summary of the method: as §1
Mus musculus [4] = species on record: Mus musculus; assay: Ability to hemolyze ICR mouse RBCs at 1 mg/mL using microtiter red blood cell hemolysis assay.
Aspergillus fumigatus [5] = assay: In vitro antifungal activity against Aspergillus fumigatus FP1305 by broth microdilution method; type: functional; summary of the method: as §1
Candida tropicalis = assay: In vitro antifungal activity against Candida tropicalis 8001 by agar dilution method using Sabouraud Dextrose agar.; type: functional
Summary of the method: (§2)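 Agar dilution on Sabouraud Dextrose agar. MIC taken as the lowest concentration that inhibits visible growth.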

Candida albicans [6] = assay: In vitro antifungal activity against Candida albicans FP579 by agar dilution method using Sabouraud Dextrose agar.; type: functional; summary of the method: as §2
Candida parapsilosis = assay: In vitro antifungal activity against Candida parapsilosis 15001 by agar dilution method using Sabouraud Dextrose agar.; type: functional; conditions: Lodderomyces parapsilosis; summary of the method: as §2
Candida albicans [7] = assay: In vitro Antifungal activity against Candida albicans FP633 by agar dilution method using Sabouraud Dextrose agar.; type: functional; summary of the method: as §2
[8] = system: Meyerozyma guilliermondii; assay: In vitro antifungal activity against Candida guilliermondii FP587 by agar dilution method using Sabouraud Dextrose agar.; type: functional; summary of the method: as §2
Mus musculus [9] = assay: Compound was evaluated in vivo for antifungal activity and efficacy in disseminated murine candidiasis was determined; type: functional
[10] = Candida tropicalis, read-out: MIC

Compound	MIC (Candida albicans [1]) [µg/mL]	MIC (Candida albicans [2]) [µg/mL]	MIC (Aspergillus fumigatus [3]) [µg/mL]	MIC (Aspergillus fumigatus [5]) [µg/mL]	MIC (Candida tropicalis) [µg/mL]	MIC (Candida tropicalis; [10]) [µg/mL]	MIC (Candida albicans [6]) [µg/mL]	MIC (Candida parapsilosis) [µg/mL]	MIC (Candida albicans [7]) [µg/mL]	MIC [8] [µg/mL]	Hemolytic activity (Mus musculus [4]) [%]	ED50 (Mus musculus [9]) [mg/kg]
CCCCCCCCCCCCC[C@H](CC(=O)N[C@@H](C(=O)N[C@H](C)C(=O)N[C@@H](Cc1ccc(OCC(=O)NCCCn2ccnc2)cc1)C(=O)N[C@H](C(=O)N1C[C@H](O)C[C@H]1C(=O)N[C@@H](C(=O)N[C@H](C(=O)N1CC[C@H](O)[C@H]1C(=O)N[C@H](C(=O)NCC(=O)N[C@@H](C(N)=O)[C@@H](C)O)[C@H](O)CC(N)=O)[C@@H](C)O)[C@@H](C)O)C(C)C)[C@@H](C)O)OC(=O)[C@@H](C)CCCN.Cl	1	2	2	1	–	–	–	–	–	–	53	–
CCCCCCCCCCCCC[C@H](CC(=O)N[C@@H](C(=O)N[C@H](C)C(=O)N[C@@H](Cc1ccc(O)c(Cl)c1)C(=O)N[C@H](C(=O)N1C[C@H](O)C[C@H]1C(=O)N[C@@H](C(=O)N[C@H](C(=O)N1CC[C@H](O)[C@H]1C(=O)N[C@H](C(=O)NCC(=O)N[C@@H](C(N)=O)[C@@H](C)O)[C@H](O)CC(N)=O)[C@@H](C)O)[C@@H](C)O)C(C)C)[C@@H](C)O)OC(=O)[C@@H](C)CCCN	–	–	–	–	0.78 (≈ 0.492 µM)	0.78 (≈ 0.492 µM)	0.78 (≈ 0.492 µM)	0.78 (≈ 0.492 µM)	0.39 (≈ 0.246 µM)	0.78 (≈ 0.492 µM)	97	–
CCCCCCCCCCCCC[C@H](CC(=O)N[C@@H](C(=O)N[C@H](C)C(=O)N[C@@H](Cc1ccc(O)c(NC(=O)CC[C@H](N)C(=O)O)c1)C(=O)N[C@H](C(=O)N1C[C@H](O)C[C@H]1C(=O)N[C@@H](C(=O)N[C@H](C(=O)N1CC[C@H](O)[C@H]1C(=O)N[C@H](C(=O)NCC(=O)N[C@@H](C(N)=O)[C@@H](C)O)[C@H](O)CC(N)=O)[C@@H](C)O)[C@@H](C)O)C(C)C)[C@@H](C)O)OC(=O)[C@@H](C)CCCN	0.5 (≈ 0.295 µM)	0.5 (≈ 0.295 µM)	1 (≈ 0.59 µM)	0.5 (≈ 0.295 µM)	–	–	–	–	–	–	60	1.02
CCCCCCCCCCCCC[C@H](CC(=O)N[C@@H](C(=O)N[C@H](C)C(=O)N[C@@H](Cc1ccc(O)c(NC(=O)[C@H](N)Cc2c[nH]cn2)c1)C(=O)N[C@H](C(=O)N1C[C@H](O)C[C@H]1C(=O)N[C@@H](C(=O)N[C@H](C(=O)N1CC[C@H](O)[C@H]1C(=O)N[C@H](C(=O)NCC(=O)N[C@@H](C(N)=O)[C@@H](C)O)[C@H](O)CC(N)=O)[C@@H](C)O)[C@@H](C)O)C(C)C)[C@@H](C)O)OC(=O)[C@@H](C)CCCN	2 (≈ 1.18 µM)	2 (≈ 1.18 µM)	2 (≈ 1.18 µM)	2 (≈ 1.18 µM)	–	–	–	–	–	–	65	–
CCCCCCCCCCCCC[C@H](CC(=O)N[C@@H](C(=O)N[C@H](C)C(=O)N[C@@H](Cc1ccc(O)c(N)c1)C(=O)N[C@H](C(=O)N1C[C@H](O)C[C@H]1C(=O)N[C@@H](C(=O)N[C@H](C(=O)N1CC[C@H](O)[C@H]1C(=O)N[C@H](C(=O)NCC(=O)N[C@@H](C(N)=O)[C@@H](C)O)[C@H](O)CC(N)=O)[C@@H](C)O)[C@@H](C)O)C(C)C)[C@@H](C)O)OC(=O)[C@@H](C)CCCN	–	–	–	–	1.56 (≈ 0.997 µM)	1.56 (≈ 0.997 µM)	1.56 (≈ 0.997 µM)	1.56 (≈ 0.997 µM)	0.78 (≈ 0.498 µM)	0.78 (≈ 0.498 µM)	100	–

More lines, main results first:

MIC (Candida albicans [1]) [µg/mL]	MIC (Candida albicans [2]) [µg/mL]	MIC (Aspergillus fumigatus [3]) [µg/mL]	MIC (Aspergillus fumigatus [5]) [µg/mL]	MIC (Candida tropicalis) [µg/mL]	MIC (Candida tropicalis; [10]) [µg/mL]	MIC (Candida albicans [6]) [µg/mL]	MIC (Candida parapsilosis) [µg/mL]	MIC (Candida albicans [7]) [µg/mL]	MIC [8] [µg/mL]	Compound	Hemolytic activity (Mus musculus [4]) [%]	ED50 (Mus musculus [9]) [mg/kg]
–	–	–	–	1.56	1.56	1.56	1.56	1.56	1.56	CCCCCCCCCCCCC[C@H](CC(=O)N[C@@H](C(=O)N[C@H](C)C(=O)N[C@@H](Cc1ccc(O)c(NC(=O)CCN)c1)C(=O)N[C@H](C(=O)N1C[C@H](O)C[C@H]1C(=O)N[C@@H](C(=O)N[C@H](C(=O)N1CC[C@H](O)[C@H]1C(=O)N[C@H](C(=O)NCC(=O)N[C@@H](C(N)=O)[C@@H](C)O)[C@H](O)CC(N)=O)[C@@H](C)O)[C@@H](C)O)C(C)C)[C@@H](C)O)OC(=O)[C@@H](C)CCCNC(C)=O.Cl	23	–
0.5 (≈ 0.311 µM)	0.5 (≈ 0.311 µM)	1 (≈ 0.622 µM)	0.125 (≈ 0.0777 µM)	–	–	–	–	–	–	CCCCCCCCCCCCC[C@H](CC(=O)N[C@@H](C(=O)N[C@H](C)C(=O)N[C@@H](Cc1ccc(OCC(=O)O)cc1)C(=O)N[C@H](C(=O)N1C[C@H](O)C[C@H]1C(=O)N[C@@H](C(=O)N[C@H](C(=O)N1CC[C@H](O)[C@H]1C(=O)N[C@H](C(=O)NCC(=O)N[C@@H](C(N)=O)[C@@H](C)O)[C@H](O)CC(N)=O)[C@@H](C)O)[C@@H](C)O)C(C)C)[C@@H](C)O)OC(=O)[C@@H](C)CCCN	76	–
0.5	0.5	0.5	0.125	–	–	–	–	–	–	CCCCCCCCCCCCC[C@H](CC(=O)N[C@H](C(=O)N[C@@H](C)C(=O)N[C@@H](Cc1ccc(OCC(=O)O)c(NC(=O)CCN)c1)C(=O)N[C@H](C(=O)N1C[C@H](O)C[C@H]1C(=O)N[C@@H](C(=O)N[C@H](C(=O)N1CC[C@H](O)[C@H]1C(=O)N[C@H](C(=O)NCC(=O)N[C@H](C(N)=O)[C@@H](C)O)[C@H](O)CC(N)=O)[C@@H](C)O)[C@@H](C)O)C(C)C)[C@@H](C)O)OC(=O)[C@@H](C)CCCN.Cl	23	0.72
